pIC50: −log10 of the molar value.
Columns and labels:
[1] = Cmax in mouse plasma at 0.1 umol/cm'2 administered topically; conditions: topical or ocular
In short: (§1)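 Mouse PK after one topical application of 0.1 μmol/cm², given as a 10 mM solution in PG/EtOH 3/7. Cmax is reported in μM for dermis and for plasma.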

Caspase-1 [2] = target: T1, Caspase-1 (Homo sapiens, UniProt P29466); experiment: Inhibition of caspase-1 in human THP1 cells assessed as decrease in LPS-induced IL-1beta secretion after overnight incubation by sandwich immunoassay; format: cell-based
T1 sequence (P29466 whole entry): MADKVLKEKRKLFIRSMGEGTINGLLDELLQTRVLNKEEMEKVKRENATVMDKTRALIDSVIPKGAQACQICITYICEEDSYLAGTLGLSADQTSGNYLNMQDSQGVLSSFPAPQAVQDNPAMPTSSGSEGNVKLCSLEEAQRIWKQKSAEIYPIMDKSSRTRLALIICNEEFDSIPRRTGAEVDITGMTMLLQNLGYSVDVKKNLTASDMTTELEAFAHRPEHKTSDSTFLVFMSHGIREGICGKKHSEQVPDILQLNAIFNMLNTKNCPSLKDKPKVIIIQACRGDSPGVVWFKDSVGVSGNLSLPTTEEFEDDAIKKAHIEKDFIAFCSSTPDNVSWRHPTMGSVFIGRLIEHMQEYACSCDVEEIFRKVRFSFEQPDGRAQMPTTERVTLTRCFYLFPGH

[3] = Intrinsic clearance in human hepatocytes assessed per 10^6 cells; format: ADME, cell-based, Hepatocyte; conditions: read-out: CLH
[4] = Lipophilicity, log D of the compound at pH 6.5 by chromatographic method; format: physicochemical; conditions: buffer
In short: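 Chromatographic lipophilicity at pH 6.5, converted to ChromLogD = CHI × 0.0857 − 2.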

Caspase-5 = target: T2, Caspase-5 (Homo sapiens, UniProt P51878); experiment: Inhibition of human recombinant caspase-5 using AC-WEHD-AMC as substrate at Km after 20 mins by fluorescence assay
T2 sequence (P51878 whole entry): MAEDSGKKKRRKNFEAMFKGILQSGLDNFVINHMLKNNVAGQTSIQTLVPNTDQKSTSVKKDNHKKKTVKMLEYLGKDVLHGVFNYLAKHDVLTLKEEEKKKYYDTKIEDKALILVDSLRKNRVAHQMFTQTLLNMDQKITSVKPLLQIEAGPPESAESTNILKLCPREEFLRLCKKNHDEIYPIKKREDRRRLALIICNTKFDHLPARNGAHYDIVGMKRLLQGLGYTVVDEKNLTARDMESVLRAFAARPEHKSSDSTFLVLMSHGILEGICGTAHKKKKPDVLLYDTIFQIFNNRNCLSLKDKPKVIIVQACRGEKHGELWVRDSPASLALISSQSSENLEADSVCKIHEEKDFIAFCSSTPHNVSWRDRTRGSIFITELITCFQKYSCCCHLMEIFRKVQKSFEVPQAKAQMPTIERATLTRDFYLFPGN
In short: (§2)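 Human recombinant caspases in pH 7.4 HEPES buffer (100 mM NaCl, 0.1% CHAPS, 1 mM EDTA, 10% glycerol, 10 mM DTT), each with its own AMC substrate at a final concentration equal to its Km. Compounds tested at 10 000–0.04 nM in 1% DMSO. Enzyme level is set to convert under 20% of substrate in 20 min, or 2 h depending on activity, at room temperature. AMC read at 340/450 nm; IC50 from a four-parameter logistic fit.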

[5] = Phototoxicity in NHEK assessed as decrease in cell viability after 24 hrs in presence of UV light by neutral red uptake assay; conditions: human
In short: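 Keratinocyte neutral red uptake assay adapted from the OECD 432 3T3 NRU test. Cells are irradiated with a simulated daily UV dose of 6 J/cm², and viability is read after 24 h exposure to compound.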

Caspase-6 = target: T3, Caspase-6 (Homo sapiens, UniProt P55212); experiment: Inhibition of human recombinant caspase-6 using Ac-VEID-AMC as substrate at Km after 20 mins by fluorescence assay; in short: as §2
T3 sequence (P55212 whole entry): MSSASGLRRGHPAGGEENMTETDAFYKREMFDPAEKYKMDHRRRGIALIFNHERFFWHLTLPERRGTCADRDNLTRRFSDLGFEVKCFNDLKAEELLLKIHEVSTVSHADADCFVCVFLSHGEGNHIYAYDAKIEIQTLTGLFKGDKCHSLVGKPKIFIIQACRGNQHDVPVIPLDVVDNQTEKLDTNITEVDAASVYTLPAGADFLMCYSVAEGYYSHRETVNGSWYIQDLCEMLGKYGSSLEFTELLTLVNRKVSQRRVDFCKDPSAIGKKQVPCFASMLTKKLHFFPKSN

Caspase-3 = target: T4, Caspase-3 (Homo sapiens, UniProt P42574); experiment: Inhibition of human recombinant caspase-3 using Ac-DEVD-AMC as substrate at Km after 20 mins by fluorescence assay; in short: as §2
T4 sequence (P42574 whole entry): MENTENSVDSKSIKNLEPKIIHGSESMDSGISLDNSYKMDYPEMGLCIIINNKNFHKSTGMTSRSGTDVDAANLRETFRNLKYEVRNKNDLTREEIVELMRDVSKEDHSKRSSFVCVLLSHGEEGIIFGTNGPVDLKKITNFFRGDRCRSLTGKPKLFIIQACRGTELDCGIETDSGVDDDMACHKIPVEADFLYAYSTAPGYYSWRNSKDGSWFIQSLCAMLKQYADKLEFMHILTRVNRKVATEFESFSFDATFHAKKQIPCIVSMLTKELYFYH

Caspase-1 [6] = target: T1, Caspase-1; experiment: Inhibition of human recombinant caspase-1 using AC-WEHD-AMC as substrate at Km after 20 mins by fluorescence assay; conditions: read-out: IC50
Caspase-1 [7] = target: T1, Caspase-1; experiment: Inhibition of caspase-1 in human monocyte-derived macrophages assessed as decrease in LPS-induced IL-1beta secretion after 24 hrs by sandwich immunoassay
In short: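 Cryopreserved human peripheral blood monocytes are cultured 10 days at 37 °C in RPMI with 10% heat-inactivated FBS and 100 ng/mL GM-CSF to give M1 macrophages. Cells are then stimulated with LPS 10 µg/mL plus IFNγ 20 ng/mL and treated with compound serial dilutions (10000–0.04 nM, 0.1% DMSO).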

[8] = Chemical stability in 96% ethanol assessed as parent compound recovery at 23 degC after 3 months; format: physicochemical; conditions: read-out: Drug recovery
In short: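 Compounds bearing the aspartyl aldehyde warhead are held in 96% ethanol at 23 °C and assayed as percent of parent compound recovered. Readings taken after 4 weeks are projected to 12 weeks with best-fit kinetic-order equations. Tautomers and potential stereoisomers are counted as parent.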

[9] = Cmax in mouse dermis at 0.1 umol/cm'2 administered topically; format: ADME, tissue-based; conditions: topical or ocular; in short: as §1
[10] = Drug uptake in human dermis at 0.2 umol/cm'2 administered topically; format: ADME, tissue-based; conditions: topical_or_ocular, read-out: Drug uptake
In short: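 Cryogenically preserved human skin explant given one topical application of 0.2 μmol/cm² from a 40 mM PG/EtOH 3/7 solution. Dermis concentration is reported in μM.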

Caspase-7 = target: T5, Caspase-7 (Homo sapiens, UniProt P55210); experiment: Inhibition of human recombinant caspase-7 using Ac-DEVD-AMC as substrate at Km after 20 mins by fluorescence assay; in short: as §2
T5 sequence (P55210 whole entry): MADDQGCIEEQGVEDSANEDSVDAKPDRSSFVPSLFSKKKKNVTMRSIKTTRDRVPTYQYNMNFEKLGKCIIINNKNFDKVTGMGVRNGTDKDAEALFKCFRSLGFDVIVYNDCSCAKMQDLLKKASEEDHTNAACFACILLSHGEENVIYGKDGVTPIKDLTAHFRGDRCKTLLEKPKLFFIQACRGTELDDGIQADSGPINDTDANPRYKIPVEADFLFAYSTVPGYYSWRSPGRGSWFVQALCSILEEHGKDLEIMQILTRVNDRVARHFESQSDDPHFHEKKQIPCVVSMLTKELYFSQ

Caspase-8 = Caspase-8 (Homo sapiens, UniProt Q14790); experiment: Inhibition of human recombinant caspase-8 using Ac-IETD-AMC as substrate at Km after 20 mins by fluorescence assay; in short: as §2
Sequence of Caspase-8 (Q14790 217-374 limits assumed): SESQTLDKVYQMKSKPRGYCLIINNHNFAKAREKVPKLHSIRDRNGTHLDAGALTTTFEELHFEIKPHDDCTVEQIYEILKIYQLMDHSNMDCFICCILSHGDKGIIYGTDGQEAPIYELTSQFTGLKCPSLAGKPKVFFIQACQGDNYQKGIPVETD
Sequence of Caspase-8 (Q14790 385-479 limits assumed): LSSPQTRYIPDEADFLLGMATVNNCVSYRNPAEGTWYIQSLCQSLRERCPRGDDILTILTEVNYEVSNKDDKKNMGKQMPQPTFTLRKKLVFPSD

Cc1cc(Nc2ccc3ccccc3c2)ccc1C(=O)Nc1cn(C(C)C)c(=O)n(C2(C(=O)N[C@H]3CC(=O)OC3O)CC2)c1=O (stereo not given in full)
Cmax [1]: 0.0013 µM | pIC50 (Caspase-1 [2]): 7.42 | hepatocyte CLint [3]: 9.8 µL/min/1e6 cells | chromatographic logD [4]: 3.7 | pIC50 (Caspase-5): 5.53 | Activity [5]: Non-Toxic | pIC50 (Caspase-6): < 5.00 | pIC50 (Caspase-3): < 5.00 | pIC50 (Caspase-1 [6]): 8.01 | pIC50 (Caspase-1 [7]): 6.80 | remaining at 2191.5 h [8]: 100% | Cmax [9]: 4.2 µM | concentration [10]: 4.5 µM | pIC50 (Caspase-7): < 5.00 | pIC50 (Caspase-8): < 5.00
